Sampled rows, rich in hits. Any-hit rate of the full collection: about 2.9%.
dFosB act – activators of delta FosB homodimer, primary screen, biochemical, fluorescence polarization, TAMRA-CDK5 oligo, single point; Protein FosB (Mus musculus), P13346; purified delta FosB; percent of positive-control signal above neutral wells; activation, % at 25 µM; actives 0.99% (n = 340,000); AID 493131, 2011;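 active means mean activation above about 17%, with every replicate also reaching it, limit read from the data, passing the limit was not always enough; inconclusive means only one of the two conditions met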
CDK5 p35 inh – inhibitors of human CDK5/p35 kinase, primary screen, biochemical, single concentration. Cyclin-dependent kinase 5 (Homo sapiens) + Cyclin-dependent kinase 5 activator 1 (Homo …. Recombinant CDK5/p35, ADP-Glo luminescence, 60 min. inhibition, % at 10 µM. actives 0.01% (n = 330,000). AID 488839, 2010;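 active means highest replicate inhibition of at least 50% and at least 75% of replicates reaching 50%; inconclusive means only one of the two criteria met; inactive means both criteria failed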;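 further: plate controls were DMSO neutral control for no effect and GW8510 at 10 µM for full effect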
Target sequence (Q00535 whole entry, looked up): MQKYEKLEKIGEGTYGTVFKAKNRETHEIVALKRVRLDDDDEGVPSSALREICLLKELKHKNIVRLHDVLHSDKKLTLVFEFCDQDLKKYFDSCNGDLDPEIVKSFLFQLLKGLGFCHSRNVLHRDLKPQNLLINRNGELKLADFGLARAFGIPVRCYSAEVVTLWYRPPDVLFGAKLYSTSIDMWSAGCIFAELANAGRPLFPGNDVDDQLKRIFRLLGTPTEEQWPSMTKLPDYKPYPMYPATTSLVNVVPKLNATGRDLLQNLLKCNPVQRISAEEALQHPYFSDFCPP
Target sequence (Q15078 whole entry, looked up): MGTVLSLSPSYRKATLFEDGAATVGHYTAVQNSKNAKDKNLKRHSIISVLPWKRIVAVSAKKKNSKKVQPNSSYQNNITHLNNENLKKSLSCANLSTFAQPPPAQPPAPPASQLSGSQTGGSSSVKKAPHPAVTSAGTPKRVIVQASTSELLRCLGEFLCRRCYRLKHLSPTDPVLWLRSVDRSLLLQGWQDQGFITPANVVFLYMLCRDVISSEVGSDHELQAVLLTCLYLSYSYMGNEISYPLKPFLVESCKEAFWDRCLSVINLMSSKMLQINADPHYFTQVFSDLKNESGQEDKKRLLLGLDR
GSIS activator – GLuc luminescence reporter in INS-1E cells, primary screen for activators of glucose-dependent secretion of insulin; INS-1E GLuc reporter insulin secretion, 2-3 h; activation, % at 16.6 µM; actives 0.61% (n = 370,000); AID 743287, 2014;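 active means lowest replicate activation of at least 40%, so every replicate reaches that level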;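 further: 0% = median of neutral control wells and 100% = median of IBMX positive control wells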
HIV Env fusion – inhibitors of HIV-1 Env-driven cell-cell fusion, primary screen, HeLa-JRFL effector, CEM21 target cells, luciferase. inhibition, % at 12.3 µM. actives 1.1% (n = 360,000). AID 651610, 2012;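 active means mean replicate inhibition score of at least 50 and every replicate individually at or above 50; inconclusive means only one of the two criteria met; inactive means mean below 50 and not all replicates reaching 50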;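 further: 0% = plate neutral controls and 100% = maraviroc near 300 nM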
Cneo AK release – Cryptococcus neoformans cell lysis inducers, primary screen, AK release luminescence, single concentration | lysis activity, % at 15 µM | AID 651654, 2012 | actives 0.2% (n = 360,000) | C. neoformans lysis, adenylate kinase release luminescence, 4 h; normalised: neutral wells 0, clomiphene wells 100;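 active means mean lysis activity across replicates of at least 80%, whatever share of replicates individually reach that level; inactive means mean lysis activity below 80%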
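Assay system: C. neoformans cells. Amount: yeast cell density of 5 × 10^6 cells/mL. Technique: AK luminescence. Buffer or medium: YPD. Times: static 4 h at 37 °C with compound, 1 h detection. Dosing: single-point compound dose. Read-out: lysis from increased AK signal.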
PAX8 inh HTS – inhibitors of PAX8-driven TPO luciferase reporter, primary screen, RMG-I cells, single concentration; SteadyGlo, 24 h; inhibition, % at 12.6 µM; actives 1.2% (n = 360,000);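 active means mean replicate inhibition at least 60% with every replicate also reaching 60%; inconclusive means only one of the two criteria is met; inactive means mean below 60% and not all replicates reaching 60%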;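 further: luciferase light reporting Pax8 driven TPO promoter activity; plate controls were median of neutral control wells for no effect and mitoxantrone controls for full effect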
The depositor's hits bear a star; ? = inconclusive; . = no result shown; [ ] = dose if it differs, or a comment.

SMILES | dFosB act | CDK5 p35 inh | GSIS activator | HIV Env fusion | Cneo AK release | PAX8 inh HTS
CCOc1cc(/C=C(\CC(=O)O)c2nc3ccccc3s2)ccc1OC | -3.2 | -2.2 | 50.9* | -13.4 | . | -14.5
Cc1ccc(C(=O)/C=C/c2ccccc2[N+](=O)[O-])cc1 | -7.1 | 4.7 | -11.3 | -11.3 | . | -7.1
Cc1ccc(S(=O)(=O)Nc2ccc3c(c2)CC(=O)N([C@@H](C)CO)C[C@H](C)[C@@H](CN(C)C(=O)Nc2ccc(C(F)(F)F)cc2)O3)cc1 | . | . | 0.9 | 17.3[16.7 µM] | -21.7 | 88.1*
C[C@@H]1CCCCO[C@@H](CN(C)C(=O)c2ccccc2)[C@H](C)CN([C@H](C)CO)C(=O)c2cc(NC(=O)Nc3ccc(F)cc3)ccc2O1 | . | . | -22.3 | -8.0[16.7 µM] | 1.3 | 5.5
CCC(C)N(C(=O)c1csnn1)C(C(=O)NC1CCCC1)c1ccc(F)cc1 (stereo not given) | 0.6 | -0.6 | 4.6 | 25.7 | -1.6 | -5.3
CSc1nc(-c2ccc(C)cc2)nc(C(Cl)Cl)n1 | -5.5 | 1.2 | . | . | . | .
CCOC(=O)CN1C(=O)[C@]2(OCCC=C[C@H]2C)c2ccccc21 | . | . | 350.8* | -3.6 | . | -11.1
Cc1cccc(-c2ccc([C@H]3[C@@H](CO)N4C(=O)CN(C(=O)NC5CCCCC5)C[C@@H]34)cc2)c1 | . | . | -15.9 | . | . | .
O=C(C[C@@H]1CC[C@@H]2[C@H](COC[C@@H](O)CN2C(=O)Nc2ccc(Cl)cc2)O1)NC1Cc2ccccc2C1 | . | . | -16.9 | . | 108.5* | .
COc1ccc(Cn2c(=O)c3[nH]cnc3n(-c3ccccc3C)c2=O)cc1 | -4.9 | 0.3 | 63.5* | 8.6 | . | 7.4
C[C@@H]1CCCCO[C@H](CN(C)C(=O)c2ccccc2)[C@@H](C)CN([C@H](C)CO)C(=O)c2cc(NC(=O)Nc3ccc(C(F)(F)F)cc3)ccc2O1 | . | . | 8.8 | -8.8[16.7 µM] | -2.4 | 6.9
COc1ccc(-c2nc(C)ncc2N=Nc2ccccc2)cc1 | -4.4 | 0.6 | . | . | 0.6 | .
C[C@H]1CN([C@@H](C)CO)C(=O)c2cc(NS(=O)(=O)c3ccc(F)cc3)ccc2O[C@@H]1CN(C)Cc1ccncc1 | . | . | 13.4 | . | 12.7 | -18.7
O=C(C[C@H]1C[C@@H]2c3cc(NC(=O)CC4CC4)ccc3O[C@@H]2[C@@H](CO)O1)NCc1ccncc1 | . | . | 12.9 | 1.2[16.7 µM] | -4.2 | -14.8
C[C@H]1CN([C@@H](C)CO)C(=O)c2cc(C#CCN(C)C)cnc2O[C@@H]1CN(C)C(=O)Nc1cccc(F)c1 | . | . | 5.9 | -2.5[16.7 µM] | 113.5* | .
C[C@@H]1CCCCO[C@H](CN(C)Cc2ccc(C(F)(F)F)cc2)[C@@H](C)CN([C@H](C)CO)C(=O)c2cc(NS(=O)(=O)c3ccccc3)ccc2O1 | . | . | -15.1 | -4.2[16.7 µM] | -13.5 | 13.3
CC[C@@H]1CC=C[C@H]2[C@H]1C(=O)N(Cc1ccccc1)[C@H]2c1ccc(C(F)(F)F)cc1 | 3.1 | -1.3 | -20.6 | 57.0* | -0.7 | 3.6
O=C(CN1C(=O)CCC1=O)Nc1cccc2c1C(=O)NC2=O | -4.4 | 2.7 | 40.8* | -11.8 | . | 8.8
C[C@@H]1CN([C@H](C)CO)C(=O)c2cc(NS(=O)(=O)c3ccc(F)cc3)ccc2O[C@@H](C)CCCCO[C@H]1CN(C)Cc1ccccc1 | . | . | -8.2 | 3.2[16.7 µM] | -2.3 | 76.5*
O=C(Nc1cccnc1)/C(N=Nc1cccnc1)=C(\O)c1ccccc1 | -5.7 | -0.9 | 74.7* | . | . | .
COc1cccc(NC(=S)NC(=O)Cc2ccc(Cl)cc2)c1 | -10.6 | 1.9 | -32.0 | 6.5 | 83.3* | -3.3
CCOC(=O)c1cc(NC(=O)c2cnccn2)cc(C(=O)OCC)c1 | -6.7 | -0.9 | 85.8* | . | -1.4 | .
Nc1ncnc2c(C3OC(CO)C(O)C3O)c[nH]c12 (stereo not given) | 7.5 | -0.6 | -9.5 | 95.3* | . | 117.7*
C[C@H](CO)N1C[C@H](C)[C@H](CN(C)C(=O)Nc2cccc(F)c2)Oc2ncc(C#CCN(C)C)cc2C1=O | . | . | 2.4 | -1.0[16.7 µM] | 97.3* | .
CNC[C@@H]1OCCCC[C@H](C)Oc2ccc(NC(=O)NC(C)C)cc2C(=O)N([C@@H](C)CO)C[C@@H]1C | . | . | 7.7 | -3.2[16.7 µM] | -0.6 | -13.9
SMILES | dFosB act | CDK5 p35 inh | GSIS activator | HIV Env fusion | Cneo AK release | PAX8 inh HTS
CCCCCCN(C(=O)CCCN1C(=O)NC(c2ccc(-c3ccccc3)cc2)C(C(=O)OCc2ccccc2)=C1C)C(C)C(=O)NCCCC (stereo not given) | -6.5 | 3.0 | -15.7 | 41.0 | -2.4 | 98.6*
Cc1cccnc1NC(=O)c1ccc(S(=O)(=O)N2CCCCC2)cc1 | 7.4 | 0.1 | 41.3* | -260.8 | . | 10.3
O=C(c1ccc(OCCN2CCCCC2)cc1)c1c(-c2ccc(O)cc2)sc2cc(O)ccc12 | 34.4* | -0.5 | -3.5 | 1.1 | -3.4 | 14.2
CO[C@@H]1CN(C)C(=O)c2ccc(NC(C)=O)cc2OC[C@@H](C)N(Cc2cncnc2)C[C@@H]1C | . | . | 11.0 | 57.2*[16.7 µM] | . | .
COc1ccc(C2NC(=O)NC(C)=C2C(=O)OCc2ccccc2)cc1 (stereo not given) | 1.9 | -1.2 | -12.6 | 19.0 | 0.5 | 15.0
CCCN1CCc2[nH]c(=S)[nH]c(=O)c2C1 | -3.4 | -5.7 | 7.6 | . | . | 72.3*
CCN(C(=O)COC(=O)c1c(C)nn(-c2ccccc2)c1C)C1CCS(=O)(=O)C1 (stereo not given) | -2.5 | -0.7 | 3.8 | -3.3 | . | -68.8
Oc1cccc(C=NNc2ccccn2)c1 | 0.6 | 0.5 | 20.0 | -38.0 | -7.5 | -159.9
Cc1ccc(NC(=O)C[n+]2cc(-c3ccc(C)cc3)n3c2CCC3)cc1 | -10.8 | 1.5 | . | 9.1 | 2.6 | 12.7
CCN(CC(=O)Nc1c(F)cccc1F)C(=O)c1ccc(N2CCCCC2)c([N+](=O)[O-])c1 | -3.0 | -0.2 | -25.1 | . | 3.3 | 14.3
C[C@H]1CN([C@@H](C)CO)C(=O)c2cc(C#CCN(C)C)cnc2O[C@H]1CN(C)Cc1ccccc1 | . | . | 11.2 | -16.0[16.7 µM] | -1.7 | .
CC[C@@H](C(=O)[C@@H](C)[C@@H](O)[C@H](C)CCc1ccc(C)c(O)c1C(=O)O)[C@H]1O[C@](CC)([C@H]2CC[C@](O)(CC)[C@H](C)O2)C[C@@H]1C | -17.6 | -1.5 | 30.2 | 15.7 | -4.0 | 103.8*
C[C@H](CO)N1C[C@H](C)[C@@H](CN(C)Cc2ccc(Cl)c(Cl)c2)Oc2c(NS(=O)(=O)c3ccc(Cl)cc3)cccc2C1=O | . | . | -6.8 | ? | -0.6 | -15.3
CCOC(=O)c1c(-c2ccc(F)cc2)csc1NC(=O)CN1C(=O)NC2(CCCCC2C)C1=O (stereo not given) | -10.6 | -2.1 | -2.8 | -1.4 | 0.0 | 98.7*
O=C(Nc1ccc(F)cc1)N1CC(=O)N2[C@@H](CO)[C@H](c3ccc(-c4ccc(F)cc4)cc3)[C@@H]2C1 | . | . | -36.9 | . | . | 100.6*
